Measurements published in ChEMBL document CHEMBL1150253, “Synthesis and anti-platelet evaluation of 2-benzoylaminobenzoate analogs” (Bioorg Med Chem, 2008).

Key:
Blood [1] = assay: Inhibition of arachidonic acid-induced platelet aggregation in human blood after 3 mins by turbidimetric assay; type: functional, tissue-based; details: 0.05 h
Outline: (§1)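 Washed human platelets were prepared from ACD-anticoagulated blood of healthy volunteers who had taken no drugs for two weeks. They were resuspended at 3 × 10⁸/ml in Tyrode's solution with Ca²⁺ 2 mM, glucose 11.1 mM and BSA 3.5 mg/ml. Platelets were preincubated with DMSO (0.5%) or compound at 37 °C for 3 min, stirring at 1200 rpm. Inducers were arachidonic acid, collagen, U46619 or thrombin (0.1 U/ml). Aggregation was read by light transmission. IC50 is mean ± SEM, n = 3.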

Blood [2] = assay: Inhibition of U46619-induced platelet aggregation in human blood after 3 mins by turbidimetric assay; type: functional, tissue-based; details: 0.05 h; outline: as §1
Blood [3] = assay: Inhibition of thrombin-induced platelet aggregation in human blood after 3 mins by turbidimetric assay; details: 0.05 h
Blood [4] = assay: Inhibition of collagen-induced platelet aggregation in human blood after 3 mins by turbidimetric assay; details: 0.05 h
Platelet [5] = assay: Inhibition of arachidonic acid-induced TxB2 formation in human platelet at 0.5 uM per 3 x 10^8 platelets by immunoassay; type: functional
Outline: (§2)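 Washed human platelets were suspended in Tyrode's solution with Ca²⁺, glucose and BSA and preincubated with DMSO or compound at 37 °C for 3 min. Arachidonic acid was then added. After 5 min the reaction was stopped with EDTA (2 mM) plus indomethacin. Samples were centrifuged for 3 min at 13,000 rpm. Supernatant TxB2 was measured by enzyme immunoassay and expressed per 3 × 10⁸ platelets. Values are mean ± SEM, n = 3.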

Platelet [6] = assay: Inhibition of arachidonic acid-induced TxB2 formation in human platelet at 1 uM per 3 x 10^8 platelets by immunoassay; type: functional; outline: as §2

| Compound | IC50 (Blood [1]) [µM] | IC50 (Blood [2]) [µM] | IC50 (Blood [3]) [µM] | IC50 (Blood [4]) [µM] | Activity (Platelet [5]) [ng] | Activity (Platelet [6]) [ng] |
| --- | --- | --- | --- | --- | --- | --- |
| CCCCNC(=O)c1ccc(Cl)cc1NC(=O)c1ccccc1F | 3.5 | > 100 | > 100 | 2.2 |  |  |
| CCCNC(=O)c1ccc(Cl)cc1NC(=O)c1ccccc1OC | 6 | > 100 | > 100 | 11.1 |  |  |
| CCCOC(=O)c1ccc(F)cc1NC(=O)c1ccccc1Br | 3.3 |  | > 100 | 16.7 |  |  |
| CCCCOC(=O)c1ccc(Cl)cc1NC(=O)c1ccccc1C | 4.7 | > 100 | > 100 | 76.2 |  |  |
| CCCOC(=O)c1ccc(F)cc1NC(=O)c1ccccc1C | 2 |  | > 100 | 25.1 |  |  |
| COc1ccc2c(c1)c(CC(=O)O)c(C)n2C(=O)c1ccc(Cl)cc1 [INDOMETHACIN] | 0.12 | > 100 | > 100 | 0.4 | 3.09 |  |
| CCOC(=O)c1ccc(F)cc1NC(=O)c1ccccc1Cl | 4.1 |  |  | 11 |  |  |
| CCCNC(=O)c1ccc(Cl)cc1NC(=O)c1ccccc1C | 8.4 | > 100 | > 100 | 10.3 |  |  |
| CCCOC(=O)c1ccc(Cl)cc1NC(=O)c1ccccc1C | 2.2 | > 100 | > 100 | 8.3 |  |  |
| CCCOC(=O)c1ccc(C)cc1NC(=O)c1ccccc1Cl | 1.6 |  |  | 7.8 |  |  |
| COC(=O)c1ccc(Cl)cc1NC(=O)c1c(Cl)cccc1Cl | 12.6 | > 100 | > 100 | 3.4 |  |  |
| CCCNC(=O)c1ccc(Cl)cc1NC(=O)c1ccccc1Cl | 3.4 | > 100 | > 100 | 4.1 |  |  |
| CCCCOC(=O)c1ccc(Cl)cc1NC(=O)c1ccccc1Cl | 2.1 | > 100 | > 100 | 19.5 |  |  |
| CCCOC(=O)c1ccc(C)cc1NC(=O)c1ccccc1C | 5.8 |  | > 100 | 20.1 |  |  |
| CCCOC(=O)c1ccc(C)cc1NC(=O)c1ccccc1F | 0.9 |  | > 100 | 11.3 |  |  |
| CCOC(=O)c1ccc(Cl)cc1NC(=O)c1ccccc1OC | 4.9 | > 100 | > 100 | 46.4 |  |  |
| CCCOC(=O)c1ccc(Cl)cc1NC(=O)c1ccccc1Cl | 0.7 | > 100 | > 100 | 2.3 | 62.56 | 32.52 |
| CCOC(=O)c1ccc(F)cc1NC(=O)c1ccccc1C | 21.1 |  |  | 36.1 |  |  |
| CCCOC(=O)c1ccc([N+](=O)[O-])cc1NC(=O)c1ccccc1C | 4.7 |  | > 100 | 8 |  |  |
| CCCCOC(=O)c1ccc(Cl)cc1NC(=O)c1ccccc1OC | > 100 | > 100 | > 100 | > 100 |  |  |
| CCCOC(=O)c1ccc(Cl)cc1NC(=O)c1ccccc1F | 1.6 | > 100 | > 100 | 11.6 |  |  |
| CC(C)OC(=O)c1ccc(Cl)cc1NC(=O)c1ccccc1F | > 100 | > 100 | > 100 | 36.7 |  |  |
| CCCCNC(=O)c1ccc(Cl)cc1NC(=O)c1c(F)cccc1F | 3.5 | > 100 | > 100 | 1 |  |  |
| CCCOC(=O)c1ccc([N+](=O)[O-])cc1NC(=O)c1ccccc1Br | 2.5 |  | > 100 | 4.9 |  |  |
| CCCCNC(=O)c1ccc(Cl)cc1NC(=O)c1ccccc1Cl | 3.4 | > 100 | > 100 | 1.1 |  |  |
| CCCNC(=O)c1ccc(Cl)cc1NC(=O)c1ccccc1F | 1.9 | > 100 | > 100 | 8.7 |  |  |
| CCCOC(=O)c1ccc(Cl)cc1NC(=O)c1c(Cl)cccc1Cl | 38.4 | > 100 | > 100 | 29.7 |  |  |
